Experimental data taken from ChEMBL document CHEMBL4396969, “Discovery of IACS-8803 and IACS-8779, potent agonists of stimulator of interferon genes (STING) with robust systemic antitumor efficacy” (Bioorg Med Chem Lett, 2019).
Activity calls are given as the source filed them. The calls are words filed in the database; no cut-off is given here.

Experiments:
Mus musculus [1] = assay: Antitumor activity against mouse B16-OVA cells implanted in mouse assessed as tumour regression in contralateral flank at 10 ug administered intratumorally on day 6, 9 and 12 post implantation; assay type: functional, cell-based
Method in brief: (§1)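 Mice (n=5 per group) implanted bilaterally with 1×10^5 B16-Ova cells; 10 µg CDN injected intratumorally into one flank only on days 6, 9 and 12 post implantation. Tumor regression followed in injected and contralateral untreated flanks; cure of both tumors recorded.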

Mus musculus [2] = assay: Antitumor activity against mouse B16-OVA cells implanted in mouse assessed as higher number of mouse cured of tumors at 10 ug administered intratumorally on day 6, 9 and 12 post implantation; assay type: functional, cell-based; method in brief: as §1
Mus musculus [3] = assay: Antitumor activity against mouse B16-OVA cells implanted in mouse assessed as tumour regression in injected flank at 10 ug administered intratumorally on day 6, 9 and 12 post implantation; assay type: functional, cell-based; method in brief: as §1
[4] = biological target: T1, Stimulator of interferon genes protein (Mus musculus) (UniProt Q3TBT3); assay: Agonist activity at STING in mouse J774 cells assessed as stimulation of IRF3 pathway measured after 20 hrs by luciferase reporter gene assay; assay type: cell-based
T1 sequence (whole entry): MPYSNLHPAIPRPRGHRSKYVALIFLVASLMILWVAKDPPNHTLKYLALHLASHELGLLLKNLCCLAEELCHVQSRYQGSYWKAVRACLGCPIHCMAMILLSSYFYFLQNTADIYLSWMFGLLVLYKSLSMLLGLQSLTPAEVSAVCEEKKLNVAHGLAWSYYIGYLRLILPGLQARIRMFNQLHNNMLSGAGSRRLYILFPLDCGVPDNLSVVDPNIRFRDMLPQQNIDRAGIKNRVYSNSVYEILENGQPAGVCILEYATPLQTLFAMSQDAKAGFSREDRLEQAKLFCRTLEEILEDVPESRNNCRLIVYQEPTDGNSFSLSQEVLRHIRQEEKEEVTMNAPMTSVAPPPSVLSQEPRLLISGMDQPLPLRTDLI
Method in brief: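 J774-Dual reporter cells (stably carrying inducible NF-kB and IRF3 reporter constructs), 5×10^4 per well, given CDN at 1 µg/mL for 20 hours; IRF3 pathway activity read by luciferase assay.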

Structure (SMILES): Nc1nc2c(ncn2[C@@H]2O[C@@H]3COP(=O)(O)O[C@H]4[C@@H](O)[C@H](n5cnc6c(N)ncnc65)O[C@@H]4COP(=O)(O)O[C@@H]2[C@@H]3O)c(=O)[nH]1
- Activity (Mus musculus [1]): Active
- Activity (Mus musculus [2]): Active
- Activity (Mus musculus [3]): Active

Structure (SMILES): Nc1ncnc2c1ccn2[C@@H]1O[C@@H]2CO[P@@](=O)(S)O[C@H]3[C@@H](O)[C@H](n4cnc5c(N)ncnc54)O[C@@H]3CO[P@](=O)(S)O[C@@H]1[C@@H]2O
- Activity [4]: Active

Structure (SMILES): Nc1ncnc2c1ccn2[C@@H]1O[C@@H]2CO[P@](=O)(S)O[C@@H]3[C@H](O)[C@@H](CO[P@@](=O)(S)O[C@H]2[C@H]1O)O[C@H]3n1cnc2c(N)ncnc21
- Activity [4]: Active

Structure (SMILES): Nc1ncnc2c1ccn2[C@@H]1O[C@@H]2CO[P@@](=O)(S)O[C@H]3[C@@H](O)[C@H](n4cnc5c(N)ncnc54)O[C@@H]3CO[P@@](=O)(S)O[C@@H]1[C@@H]2O
- Activity [4]: Active

Structure (SMILES): Nc1ncnc2c1ncn2[C@@H]1O[C@@H]2CO[P@@](=O)(S)O[C@@H]3[C@H](O)[C@@H](CO[P@@](=O)(S)O[C@H]2[C@H]1F)O[C@H]3n1cnc2c(N)ncnc21
- Activity [4]: Active
- Activity (Mus musculus [1]): Active
- Activity (Mus musculus [2]): Active
- Activity (Mus musculus [3]): Active

Structure (SMILES): Nc1ncnc2c1ncn2[C@@H]1O[C@@H]2CO[P@](=O)(S)O[C@@H]3[C@H](O)[C@@H](CO[P@@](=O)(S)O[C@H]2[C@H]1F)O[C@H]3n1cnc2c(N)ncnc21
- Activity [4]: Active

Structure (SMILES): Nc1ncnc2c1ccn2[C@@H]1O[C@@H]2CO[P@@](=O)(S)O[C@@H]3[C@H](O)[C@@H](CO[P@@](=O)(S)O[C@H]2[C@H]1O)O[C@H]3n1cnc2c(N)ncnc21
- Activity [4]: Active
- Activity (Mus musculus [1]): Active
- Activity (Mus musculus [2]): Active
- Activity (Mus musculus [3]): Active
